Results on three compounds are retold here after ChEMBL document CHEMBL3351797, “Synthesis, in vitro and in silico studies of a PPARγ and GLUT-4 modulator with hypoglycemic effect” (2014).

Activity calls are given as the source filed them. The calls are words filed in the database; no cut-off is given here.

In experiment [1] the test system is 3T3-L1. The experiment in a line: Increase in PPARgamma mRNA expression mouse 3T3L1 cells at 10 uM after 24 hrs by SYBR Green-based expression analysis relative to control. Type of experiment: functional.
For experiment [2], the system named is 3T3-L1. Kind of experiment: Increase in Glut-4 mRNA expression mouse 3T3L1 cells at 10 uM after 24 hrs by SYBR Green-based expression analysis relative to control. It is filed as functional.
Experiment [3] deals with 3T3-L1. The experiment in a line: Increase in PPARalpha mRNA expression mouse 3T3L1 cells at 10 uM after 24 hrs by SYBR Green-based expression analysis relative to control. It is filed as functional, cell-based.
The subject of experiment [4] is Rattus norvegicus. Kind of experiment: Antidiabetic activity in streptozotocin-nicotinamide-induced NIDDM Wistar rat model assessed as reduction in blood glucose level at 50 mg/kg administered intragastrically measured at 1 hr post dose relative to control. More on the design: scale not given: the % may be the effect or the level left. Type of experiment: functional. The following applies: route intragastric. In outline:
(§1)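 Streptozotocin–nicotinamide-induced diabetic rats received one intragastric dose (test agent 50 mg/Kg; glibenclamide 5 mg/Kg as hypoglycemic control). Blood glucose was sampled at 0, 1, 3, 5 and 7 h after dosing. Change was expressed as percentage variation of glycemia from zero hour, negative meaning a decrease. Values are mean ± SEM (n = 6), compared with a control group.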

Experiment [5] relates to Rattus norvegicus. The experiment in a line: Antidiabetic activity in streptozotocin-nicotinamide-induced NIDDM Wistar rat model assessed as reduction in blood glucose level at 50 mg/kg administered intragastrically measured at 3 hrs post dose relative to control. It is filed as functional. Also on record: scale not given: the % may be the effect or the level left. As to conditions: route intragastric. In outline:
as §1

In experiment [6] the test system is Rattus norvegicus. The experiment in a line: Antidiabetic activity in streptozotocin-nicotinamide-induced NIDDM Wistar rat model assessed as reduction in blood glucose level at 50 mg/kg administered intragastrically measured at 5 hrs post dose relative to control. Type of experiment: functional. More on the design: scale not given: the % may be the effect or the level left. As to conditions: route intragastric. In outline: as §1

The test system of experiment [7] is Rattus norvegicus. The experiment in a line: Antidiabetic activity in streptozotocin-nicotinamide-induced NIDDM Wistar rat model assessed as reduction in blood glucose level at 50 mg/kg administered intragastrically measured at 7 hrs post dose relative to control. The following applies: route intragastric. It is filed as functional. Also on record: scale not given: the % may be the effect or the level left. In outline: as §1

Experiment [8] concerns Rattus norvegicus. The experiment in a line: Antidiabetic activity in streptozotocin-nicotinamide-induced NIDDM Wistar rat model assessed as reduction in blood glucose level at 5 mg/kg administered intragastrically measured at 1 hr post dose relative to control. Type of experiment: functional. More on the design: scale not given: the % may be the effect or the level left. As to conditions: route intragastric. In outline: as §1

Experiment [9] has as its system Rattus norvegicus. The experiment in a line: Antidiabetic activity in streptozotocin-nicotinamide-induced NIDDM Wistar rat model assessed as reduction in blood glucose level at 5 mg/kg administered intragastrically measured at 3 hrs post dose relative to control. It is filed as functional. Also on record: scale not given: the % may be the effect or the level left. The following applies: route intragastric. In outline: as §1

Experiment [10] relates to Rattus norvegicus. The experiment in a line: Antidiabetic activity in streptozotocin-nicotinamide-induced NIDDM Wistar rat model assessed as reduction in blood glucose level at 5 mg/kg administered intragastrically measured at 5 hrs post dose relative to control. Also on record: scale not given: the % may be the effect or the level left. The following applies: route intragastric. It is filed as functional. In outline: as §1

For experiment [11], the system named is Rattus norvegicus. The experiment in a line: Antidiabetic activity in streptozotocin-nicotinamide-induced NIDDM Wistar rat model assessed as reduction in blood glucose level at 5 mg/kg administered intragastrically measured at 7 hrs post dose relative to control. It is filed as functional. More on the design: scale not given: the % may be the effect or the level left. The following applies: route intragastric. In outline:
as §1

Regarding `CCOC(=O)COc1ccc(NC(=O)COc2ccc(/C=C3\SC(=O)NC3=O)cc2)cc1`, the “fold change (FC)” value in the experiment with 3T3-L1 [1] and with 3T3-L1 [2] was 2 each time. Further, the result with 3T3-L1 [3] was inactive. Moreover, the Activity was 4.4% in the experiment on Rattus norvegicus [4], 20.5% with Rattus norvegicus [5], 36.7% with Rattus norvegicus [6] and 31% in the experiment with Rattus norvegicus [7].
In the case of `COc1ccc(Cl)cc1C(=O)NCCc1ccc(S(=O)(=O)NC(=O)NC2CCCCC2)cc1` [GLYBURIDE], the Activity is listed as 20.5% in the experiment with Rattus norvegicus [8], 36.3% in the experiment on Rattus norvegicus [9], 37.5% in the experiment on Rattus norvegicus [10] and 43.6% in the experiment with Rattus norvegicus [11].
Turning to `O=C(O)COc1ccc(NC(=O)COc2ccc(/C=C3\SC(=O)NC3=O)cc2)cc1`, the “fold change (FC)” value with 3T3-L1 [1] and in the experiment with 3T3-L1 [2] was 2 in each case. In addition, the outcome with 3T3-L1 [3] was inactive.
